Activity calls are given as the source filed them. The rule behind the calls is not given here.
Columns and labels:
[1] = target: T1, NAD-dependent protein deacetylase sirtuin-1 (Homo sapiens) (UniProt Q96EB6); experiment: Activation of SIRT1 expressed in HEK293 cells assessed as reduction in p53 transcriptional activity incubated for 12 hrs by luciferase reporter gene assay; format: cell-based
T1 sequence (whole entry): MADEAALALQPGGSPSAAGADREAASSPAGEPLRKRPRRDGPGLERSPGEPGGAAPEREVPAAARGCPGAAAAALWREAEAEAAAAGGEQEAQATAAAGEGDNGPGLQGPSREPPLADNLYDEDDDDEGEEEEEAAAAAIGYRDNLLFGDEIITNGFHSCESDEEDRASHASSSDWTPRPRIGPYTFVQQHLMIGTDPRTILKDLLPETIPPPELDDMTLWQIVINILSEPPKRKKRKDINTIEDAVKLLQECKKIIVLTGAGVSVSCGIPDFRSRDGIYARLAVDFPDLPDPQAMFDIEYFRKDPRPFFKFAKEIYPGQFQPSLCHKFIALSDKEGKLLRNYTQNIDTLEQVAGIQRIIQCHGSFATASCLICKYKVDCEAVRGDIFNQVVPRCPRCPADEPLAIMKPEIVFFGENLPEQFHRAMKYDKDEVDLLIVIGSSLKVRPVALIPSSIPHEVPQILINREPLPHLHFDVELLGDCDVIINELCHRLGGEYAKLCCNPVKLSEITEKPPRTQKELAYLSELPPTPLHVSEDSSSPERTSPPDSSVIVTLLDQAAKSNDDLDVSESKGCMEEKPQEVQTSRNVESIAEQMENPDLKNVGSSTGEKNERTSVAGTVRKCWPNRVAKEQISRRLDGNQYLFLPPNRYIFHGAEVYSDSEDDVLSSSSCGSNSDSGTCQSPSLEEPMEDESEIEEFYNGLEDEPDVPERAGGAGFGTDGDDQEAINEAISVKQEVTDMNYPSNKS
Outline: (§1)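 HEK293 cells in DMEM with 10% FBS, plated at 10^5 cells/well. After 24 h, PEI-transfected with PG13-luc (wt p53 sites), myc-p53, flag-SIRT1 and RSV-β-gal. Treated 24 h post-transfection for 12 h. Luciferase normalized to internal control. Triplicate experiments, mean ± SD.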

[2] = target: T1, NAD-dependent protein deacetylase sirtuin-1 (Homo sapiens); experiment: Activation of SIRT1 expressed in HEK293 cells assessed as increase in NAD to NADH ratio at 20 uM after 12 hrs by NAD+/NADH assay
[3] = target: T1, NAD-dependent protein deacetylase sirtuin-1 (Homo sapiens); experiment: Activation of SIRT1 expressed in HEK293 cells assessed as reduction in p53 transcriptional activity at 10 uM incubated for 12 hrs by luciferase reporter gene assay; format: cell-based; outline: as §1
[4] = target: T1, NAD-dependent protein deacetylase sirtuin-1 (Homo sapiens); experiment: Activation of SIRT1 expressed in HEK293 cells assessed as increase in enzyme deacetylation activity at 10 uM using acetylated p53 substrate and NAD+ by bioluminescence assay; format: cell-based
Outline: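 Enzyme–compound premix 10 min, then substrate/NAD+ added and run 2 h. Quenched with LDH reagent containing nicotinamide for 1 h. Read by luciferase/FMN-oxidoreductase/decanal luminescence within 15 min. DMSO reaction as positive control, no-enzyme as blank.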

[5] = target: T1, NAD-dependent protein deacetylase sirtuin-1 (Homo sapiens); experiment: Activation of SIRT1 expressed in HEK293 cells assessed as increase in enzyme deacetylation activity pre-incubated for 10 mins before addition of acetylated p53 peptide substrate and NAD+ by NAD+/NADH assay; format: cell-based
Outline: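 Cell-free SIRT1 (0.1 U/mL) with 10 μM NAD+ and 20 μM Ac-p53 peptide in Tris/Cl pH 8.0, NaCl, KCl, MgCl2, BSA buffer. Enzyme–compound premix 10 min at room temperature, then 6 h at ambient temperature. Stopped with NAD/NADH recycling enzyme mix containing 1 mM nicotinamide; absorbance read after 2 h. DMSO and no-enzyme controls.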

COc1cc2ccc(=O)oc2c(OC)c1OC[C@@H](O)[C@](C)(O)CC[C@H]1OC1(C)C
Activity [1]: Dose-dependent effect | Activity [2]: > 50% | Activity [3]: Active | Activity [4]: Active | Activity [5]: Dose-dependent effect

COc1cc2ccc(=O)oc2c(OC)c1OC/C=C(\C)CCC=C(C)C
Activity [1]: Dose-dependent effect | Activity [2]: > 50% | Activity [3]: Active | Activity [4]: Active | Activity [5]: Dose-dependent effect

COc1cc2ccc(=O)oc2c(OC)c1OC[C@H](O)[C@@H](C)[C@@H]1O[C@H]1C=C(C)C
Activity [1]: Dose-dependent effect | Activity [2]: > 50% | Activity [3]: Active | Activity [4]: Active | Activity [5]: Dose-dependent effect

COc1cc2ccc(=O)oc2c(OC)c1OC[C@@H](O)[C@](C)(O)CCC=C(C)C
Activity [1]: Dose-dependent effect | Activity [2]: > 50% | Activity [3]: Active | Activity [4]: Active | Activity [5]: Dose-dependent effect
